Active and inactive are the calls of the source.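 The calls were made as follows, unless noted: active = viability at or under a set limit in both replicates, limit being median viability minus 3 SD (cut at about 48% in these data, passing the limit was not always enough); inconclusive = at or under the limit in just one replicate; inactive = at or above the limit in both replicates.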
Assays:
[1] = reducers of endogenous Her2 protein level, primary screen, SKBR3 breast tumor cells, AlphaScreen, ATP viability (AID 461;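 active = Her2 level under about 52% in both replicate screens, with viability over 70% of control, limit read from the data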;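 as to Her2 level: lower value means less Her2 protein in the cells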;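 as to viability: percent of carrier control wells set as 100% viability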); conditions: 18-24 h, measured here: SKBR3 viability, ATP luminescence, at 10 µM
[2] = target: Receptor tyrosine-protein kinase erbB-2 (Homo sapiens) (UniProt P04626); test: as above; conditions: 18-24 h, at 10 µM, stronger effect = lower value
Sequence of Receptor tyrosine-protein kinase erbB-2 (Homo sapiens) (P04626 whole entry, looked up): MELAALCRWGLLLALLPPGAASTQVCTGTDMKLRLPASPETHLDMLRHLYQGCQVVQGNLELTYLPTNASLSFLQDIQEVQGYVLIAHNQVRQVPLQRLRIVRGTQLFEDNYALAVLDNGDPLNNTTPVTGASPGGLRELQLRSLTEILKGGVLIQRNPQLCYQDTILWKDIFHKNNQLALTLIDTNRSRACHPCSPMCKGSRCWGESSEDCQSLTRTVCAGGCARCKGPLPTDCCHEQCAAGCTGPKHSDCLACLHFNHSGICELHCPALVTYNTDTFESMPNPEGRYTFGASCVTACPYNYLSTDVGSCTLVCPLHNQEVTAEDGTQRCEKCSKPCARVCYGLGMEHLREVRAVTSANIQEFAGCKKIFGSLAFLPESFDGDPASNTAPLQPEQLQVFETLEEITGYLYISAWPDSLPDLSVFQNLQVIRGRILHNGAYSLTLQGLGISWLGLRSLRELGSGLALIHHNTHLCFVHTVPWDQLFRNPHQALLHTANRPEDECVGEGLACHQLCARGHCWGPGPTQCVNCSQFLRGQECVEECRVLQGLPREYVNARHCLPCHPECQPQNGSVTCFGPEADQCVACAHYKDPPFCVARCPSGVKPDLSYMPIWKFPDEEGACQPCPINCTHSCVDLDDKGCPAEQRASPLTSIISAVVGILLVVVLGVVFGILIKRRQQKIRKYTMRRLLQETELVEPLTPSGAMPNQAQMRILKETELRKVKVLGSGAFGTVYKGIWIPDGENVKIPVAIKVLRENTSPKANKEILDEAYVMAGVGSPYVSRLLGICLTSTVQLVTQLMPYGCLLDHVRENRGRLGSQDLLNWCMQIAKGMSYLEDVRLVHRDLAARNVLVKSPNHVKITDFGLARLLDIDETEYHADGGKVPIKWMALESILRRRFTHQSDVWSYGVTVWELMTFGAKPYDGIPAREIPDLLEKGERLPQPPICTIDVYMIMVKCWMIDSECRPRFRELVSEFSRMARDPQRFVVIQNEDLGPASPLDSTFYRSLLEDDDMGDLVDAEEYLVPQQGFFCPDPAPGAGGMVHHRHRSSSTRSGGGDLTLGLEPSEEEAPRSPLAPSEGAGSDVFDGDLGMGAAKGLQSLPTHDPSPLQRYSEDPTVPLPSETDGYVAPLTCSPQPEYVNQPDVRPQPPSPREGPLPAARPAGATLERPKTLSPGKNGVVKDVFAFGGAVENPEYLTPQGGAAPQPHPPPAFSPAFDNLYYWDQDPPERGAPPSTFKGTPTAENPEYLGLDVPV

[3] = SK-BR-3 cell growth inhibitors, pilot screen, 24 h, human (AID 572;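 active = viability at or below 10% of carrier control in both of two separate runs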;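 also: compound exposure lasted between 18 and 24 h rather than exactly 24 h; 100% = carrier-treated control wells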); conditions: SK-BR-3 viability, CellTiter-Glo luminescence, at 10 µM, stronger effect = lower value
[4] = HUVEC growth inhibition – cell-based, human, primary screen (AID 575;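 active = viability at or below 30% in both replicate assays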;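 also: 100% = median of untreated cell wells with 0.1% DMSO on each plate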); conditions: HUVEC proliferation, CellTiter-Glo luminescence, 72 h; at 10 µM; stronger effect = lower value
Method in brief: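 Test system: primary human umbilical vein endothelial cells; medium: endothelial basal medium with 2% FBS plus growth supplements; dosing: 10 µM compound only; times: 72 h treatment at 37 °C; signal: CTG luminescence; read-out: % viability relative to median vehicle-well signal on each plate; control set: vehicle and MePR control wells; plate: 384-well, collagen-coated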

[5] = growth inhibitors of H69AR lung tumor, primary screen, human, duplicate replicates (AID 580); conditions: H69AR lung tumor cells viability, ATP luminescence, 72 h; at 10 µM; stronger effect = lower value;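 also: 100% = mean luminescence of untreated wells and 0% = no signal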
[6] = reversal of MRP1-mediated doxorubicin resistance, pilot screen, H69AR cells, doxorubicin co-treatment (AID 601;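 active = viability loss from added drug above about 55%, and viability with drug at most 40%, in both replicates, limit read from the data, passing the limit was not always enough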); conditions: CellTiter-Glo, 72 h, at 10 µM; for differential viability (reversal): stronger effect = higher value
[7] = 384-well plate pilot, post-Golgi transport modulator project, inhibition of yeast transport mutant growth (AID 636; in the data active = inhibition above about 31%); conditions: absorbance 615 nm, about 18 h, stronger effect = higher value
[8] = growth suppression of yeast trafficking mutant, preliminary HTS, modulators of trafficking downstream of Golgi apparatus project, 1536-format plate, OD 615 nm (AID 637; in the data active = inhibition above about 30%); conditions: yeast transport mutant growth, absorbance 615 nm, 18 h; stronger effect = higher value
[9] = H69AR cells + 2 uM doxorubicin, measured here: viability with 2 uM doxorubicin, stronger effect = lower value
[10] = H69AR cells, compound alone cytotoxicity

SMILES | viability [1] [%] | Her2 level [2] | viability [3] | viability [4] | viability [5] | differential viability (reversal) ([6]; H69AR cells + 2 uM doxorubicin) | viability [6, 9] [%] | viability [6, 10] [%] | inhibition [7] | inhibition [8]
Cc1oc(C(=O)O)cc1CSCc1cc(C(=O)O)c(C)o1 | 104 | 94.5% (inactive) | 104% (inactive) | 92.9% (inactive) | 103% (inactive) | 1.31% (inactive) | 102 | 103 | -3.51% (inactive) | -1.48% (inactive)
O=C(COc1ccccc1F)NC1CC1 | 94.5 | 88.5% (inactive) | 94.5% (inactive) | 88.7% (inactive) | 107% (inactive) | 11.7% (inactive) | 95 | 107 | -6.58% (inactive) | -2.5% (inactive)
CCc1nnc(NC(=O)c2cc3c(s2)CCCCC3)s1 | 92.5 | 108% (inactive) | 92.5% (inactive) | 90.5% (inactive) | 76.1% (inactive) | -2.58% (inactive) | 78.7 | 76.1 | -1.17% (inactive) | -3.44% (inactive)
COc1ccc(Br)cc1CNC(=O)C1CCCN(S(C)(=O)=O)C1 (stereo not given) | 78 | 104% (inactive) | 78% (inactive) | 94.7% (inactive) | 88.4% (inactive) | 6.26% (inactive) | 82.2 | 88.4 | 0.9% (inactive) | 10.2% (inactive)
COc1ccc(CCNC(=O)c2ccc(N3CCCC3=O)cc2)cc1OC | 102 | 108% (inactive) | 102% (inactive) | 103% (inactive) | 92.1% (inactive) | 12.3% (inactive) | 79.8 | 92.1 | -5.84% (inactive) | 4.92% (inactive)
CCOc1ccccc1Nc1ncnc2ccccc12 | 101 | 81% (inactive) | 101% (inactive) | 78.4% (inactive) | 82% (inactive) | 1.99% (inactive) | 80 | 82 | -1.45% (inactive) | 0.18% (inactive)
Cc1ccccc1N(CC(=O)NCC1CCCO1)C(=O)C1(C)CC(=O)N=C2C=CC=CN21 (stereo not given) | 96 | 96.5% (inactive) | 96% (inactive) | 104% (inactive) | 98.7% (inactive) | -1.7% (inactive) | 100 | 98.7 | -1.05% (inactive) | -10.5% (inactive)
O=C(NC1CCCc2ccccc21)C1CCN(S(=O)(=O)c2cnc[nH]2)CC1 (stereo not given) | 104 | 100% (inactive) | 104% (inactive) | 102% (inactive) | 94.8% (inactive) | -11.3% (inactive) | 106 | 94.8 | -0.79% (inactive) | -3.87% (inactive)
Cc1ccc(S(=O)(=O)N2CCN(C(=O)CN3C(=O)NC4(CCOc5ccccc54)C3=O)CC2)cc1 (stereo not given) | 98.5 | 108% (inactive) | 98.5% (inactive) | 102% (inactive) | 101% (inactive) | 1.57% (inactive) | 99.8 | 101 | 4.08% (inactive) | -1.09% (inactive)
O=C(CN1C(=O)C2C3C=CC(C3)C2C1=O)NCc1ccc2c(c1)OCO2 (stereo not given) | 102 | 109% (inactive) | 102% (inactive) | 97.9% (inactive) | 98.2% (inactive) | 8.13% (inactive) | 90.1 | 98.2 | -1.43% (inactive) | -7.78% (inactive)
CCOc1ccc(NC(=O)CSc2nnc(Cc3cccn3C)n2-c2ccc(OC)cc2)cc1 | 82 | 81% (inactive) | 82% (inactive) | 79.5% (inactive) | 90.6% (inactive) | -5.27% (inactive) | 95.9 | 90.6 | -1.49% (inactive) | -8.03% (inactive)
Cc1nnc(NC(=O)c2ccccc2F)s1 | 100 | 101% (inactive) | 100% (inactive) | 107% (inactive) | 104% (inactive) | 13.8% (inactive) | 90.2 | 104 | -3.24% (inactive) | 4.76% (inactive)
CC1CCCCC1NC(=O)CCCc1nc2ccccc2c(=O)[nH]1 (stereo not given) | 80.5 | 93.5% (inactive) | 80.5% (inactive) | 105% (inactive) | 110% (inactive) | 13.7% (inactive) | 96.2 | 110 | 0.27% (inactive) | 2.46% (inactive)
COc1ccccc1OCC(=O)Nc1cccc(-c2nc3ccccc3o2)c1 | 104 | 78.5% (inactive) | 104% (inactive) | 52.8% (inactive) | 65.1% (inactive) | -14.2% (inactive) | 79.3 | 65.1 | -0.13% (inactive) | 23% (inactive)
COCCn1c(SCC(=O)Nc2cccc(OC)c2)nnc1-c1ccccc1 | 101 | 99.5% (inactive) | 101% (inactive) | 90.1% (inactive) | 103% (inactive) | 6.8% (inactive) | 96.6 | 103 | -3.51% (inactive) | 4.43% (inactive)
CN1C(=O)C2(NCCc3c2[nH]c2ccccc32)c2ccccc21 (stereo not given) | 114 | 100% (inactive) | 114% (inactive) | 86.8% (inactive) | 109% (inactive) | 12.9% (inactive) | 96 | 109 | -3.82% (inactive) | 6.07% (inactive)

SMILES | viability [1] [%] | Her2 level [2] | viability [3] | viability [4] | viability [5] | differential viability (reversal) ([6]; H69AR cells + 2 uM doxorubicin) | viability [6, 9] [%] | viability [6, 10] [%] | inhibition [7] | inhibition [8]
CC(Sc1nc(-c2ccccc2)cc(C(F)(F)F)n1)C(=O)N1CCC(C(N)=O)CC1 (stereo not given) | 100 | 87.5% (inactive) | 100% (inactive) | 85.6% (inactive) | 91.1% (inactive) | -1.27% (inactive) | 92.3 | 91.1 | -0.91% (inactive) | 11% (inactive)
CC(=O)N1CCN(c2ccc(S(=O)(=O)N3CCCCC3)cn2)CC1 | 97 | 89.5% (inactive) | 97% (inactive) | 101% (inactive) | 88.6% (inactive) | 3.99% (inactive) | 84.6 | 88.6 | -0.39% (inactive) | -0.16% (inactive)
Cc1cc(C)n(-c2ccc(C(=O)Nc3ccc4c(c3)OCCO4)cc2)n1 | 93 | 77.5% (inactive) | 93% (inactive) | 62.2% (inactive) | 89% (inactive) | -6.18% (inactive) | 95.2 | 89 | 1.03% (inactive) | -2% (inactive)
Cc1ccc(C)c(OCC(O)CN2C(C)CCCC2C)c1 (stereo not given) | 70 | 98% (inactive) | 70% (inactive) | 96.2% (inactive) | 83.8% (inactive) | 0.415% (inactive) | 83.4 | 83.8 | -0.53% (inactive) | -0.95% (inactive)
CNC(=O)CSc1nnc(-c2cc3c(C)nn(-c4ccccc4)c3s2)n1C | 112 | 112% (inactive) | 112% (inactive) | 99.2% (inactive) | 109% (inactive) | 22.3% (inactive) | 86.9 | 109 | -0.13% (inactive) | -2.54% (inactive)
COc1ccc(Cl)c(NCCC(=O)O)c1 | 88 | 107% (inactive) | 88% (inactive) | 98.6% (inactive) | 95.6% (inactive) | 7.1% (inactive) | 88.5 | 95.6 | -1.37% (inactive) | 9.37% (inactive)
O=C1NC2=C(C(=O)CCC2)C(c2ccc3ncccc3c2)N1 (stereo not given) | 106 | 91% (inactive) | 106% (inactive) | 115% (inactive) | 98.4% (inactive) | 12.6% (inactive) | 85.8 | 98.4 | -1.64% (inactive) | 1.9% (inactive)
O=C(CN1CCC(n2nnc3cc(F)ccc32)CC1)Nc1ccc2c(c1)CCC2 | 93 | 104% (inactive) | 93% (inactive) | 79.5% (inactive) | 86.3% (inactive) | -5.55% (inactive) | 91.8 | 86.3 | -4.59% (inactive) | -3.5% (inactive)
Cn1c(SCc2nc3ccccc3c(=O)[nH]2)nnc1-c1ccco1 | 99.5 | 81% (inactive) | 99.5% (inactive) | 97.5% (inactive) | 96% (inactive) | 5.6% (inactive) | 90.4 | 96 | -7.84% (inactive) | 6.89% (inactive)
COc1ccc(NC(=O)CN(c2ccc(C)cc2)S(C)(=O)=O)c(OC)c1 | 90 | 118% (inactive) | 90% (inactive) | 84.8% (inactive) | 101% (inactive) | 11.9% (inactive) | 89.4 | 101 | -2.63% (inactive) | -3.5% (inactive)
COc1cccc(-c2cc(C(=O)Nc3cc(OC)c(OC)c(OC)c3)no2)c1 | 106 | 99.5% (inactive) | 106% (inactive) | 57.5% (inactive) | 16.6% (active) | -72% (inactive) | 88.6 | 16.6 | -4.59% (inactive) | -3.11% (inactive)
Cc1nnc(NCCc2ccccc2)n(N)c1=O | 107 | 104% (inactive) | 107% (inactive) | 120% (inactive) | 94.1% (inactive) | -3.7% (inactive) | 97.8 | 94.1 | -0.4% (inactive) | -9.03% (inactive)
CC1CCCN(C(=O)c2cc(F)c(F)cc2Cl)C1 (stereo not given) | 99 | 95.5% (inactive) | 99% (inactive) | 104% (inactive) | 89.2% (inactive) | -4.92% (inactive) | 94.1 | 89.2 | -4.93% (inactive) | -3.77% (inactive)
O=C(Nc1cc(Cl)ccc1Cl)c1noc2c1CCCC2 | 87.5 | 90.5% (inactive) | 87.5% (inactive) | 63.5% (inactive) | 83.5% (inactive) | -3.4% (inactive) | 86.9 | 83.5 | -0.51% (inactive) | -5.5% (inactive)
CC1(C(=O)CSc2nc3ccccc3s2)CCC(=O)O1 (stereo not given) | 107 | 89% (inactive) | 107% (inactive) | 73.2% (inactive) | 90.1% (inactive) | 3.12% (inactive) | 87 | 90.1 | -7.4% (inactive) | -3.17% (inactive)

From PubChem BioAssay
